In ChEMBL document CHEMBL1137702, “Identification of hydrolytically stable and selective P2Y(1) receptor agonists” (Eur J Med Chem, 2009):
Calls of active or inactive are those of the source. The calls are words filed in the database; no cut-off is given here.

How the values were obtained:
Serum = test: Metabolic stability in human serum assessed as hydrolysis half life at 0.25 mM measured for 4 days by HPLC; type: ADME, cell-free; settings: 96 h, 250 µM
Method in brief: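 Human serum (healthy donors; clotted 12 h at 4 °C, spun 1500 × g, stored −80 °C) diluted with RPMI-1640, incubated with 0.25 mM nucleotide at 37 °C for 1–96 h. Stopped with HCl, neutralized with KOH, analysed by C18 HPLC (KH2PO4 pH 4.5/acetonitrile). t1/2 from peak-area change.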

[1] = Chemical stability assessed as hydrolysis half life at 1.5 mg at pH 1.4 measured at 24 hrs interval for 12 days by 31P NMR analysis; type: physicochemical
Method in brief: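 1.5 mg in 0.2 M HCl/KCl with D2O, pH adjusted to 1.4, kept at 37 °C. 31P NMR spectra, 500 scans each, were recorded about every 24 h for 12 days to obtain half-life.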

[2] = target: T1, Ectonucleotide pyrophosphatase/phosphodiesterase family member 3 (Homo sapiens) (UniProt O14638); test: Inhibition of human NPP3 expressed in human 293T cells; type: cell-based
T1 sequence (whole entry): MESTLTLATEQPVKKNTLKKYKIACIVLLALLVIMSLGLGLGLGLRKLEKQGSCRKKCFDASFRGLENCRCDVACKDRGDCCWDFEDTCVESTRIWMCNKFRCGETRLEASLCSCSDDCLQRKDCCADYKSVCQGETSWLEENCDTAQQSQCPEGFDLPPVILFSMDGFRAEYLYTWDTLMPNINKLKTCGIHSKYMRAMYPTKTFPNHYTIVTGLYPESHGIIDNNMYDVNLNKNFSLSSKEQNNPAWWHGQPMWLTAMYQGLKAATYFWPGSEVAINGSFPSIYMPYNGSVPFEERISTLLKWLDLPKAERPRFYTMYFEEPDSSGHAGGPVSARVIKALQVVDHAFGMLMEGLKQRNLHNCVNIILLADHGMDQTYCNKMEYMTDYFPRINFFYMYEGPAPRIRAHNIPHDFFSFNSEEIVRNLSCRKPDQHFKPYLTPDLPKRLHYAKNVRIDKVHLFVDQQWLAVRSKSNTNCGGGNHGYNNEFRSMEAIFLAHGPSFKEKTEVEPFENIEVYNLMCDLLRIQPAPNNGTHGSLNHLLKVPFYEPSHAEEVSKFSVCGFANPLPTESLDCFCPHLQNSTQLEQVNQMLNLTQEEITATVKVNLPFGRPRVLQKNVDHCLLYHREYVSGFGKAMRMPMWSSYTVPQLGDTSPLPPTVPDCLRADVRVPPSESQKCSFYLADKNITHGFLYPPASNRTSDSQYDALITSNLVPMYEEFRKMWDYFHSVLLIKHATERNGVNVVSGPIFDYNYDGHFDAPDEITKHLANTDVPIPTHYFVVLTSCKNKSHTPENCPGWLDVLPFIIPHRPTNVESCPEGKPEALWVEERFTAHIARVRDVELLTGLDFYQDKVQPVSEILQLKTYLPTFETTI

[3] = target: T2, Ectonucleoside triphosphate diphosphohydrolase 8 (Homo sapiens) (UniProt Q5MY95); test: Activity of human NTPDase 8 expressed in human 293T cells assessed as drug hydrolysis at 100 uM after 20 mins relative to ATP; type: cell-based; set-up: scale not given: the % may be the effect or the level left
T2 sequence (whole entry): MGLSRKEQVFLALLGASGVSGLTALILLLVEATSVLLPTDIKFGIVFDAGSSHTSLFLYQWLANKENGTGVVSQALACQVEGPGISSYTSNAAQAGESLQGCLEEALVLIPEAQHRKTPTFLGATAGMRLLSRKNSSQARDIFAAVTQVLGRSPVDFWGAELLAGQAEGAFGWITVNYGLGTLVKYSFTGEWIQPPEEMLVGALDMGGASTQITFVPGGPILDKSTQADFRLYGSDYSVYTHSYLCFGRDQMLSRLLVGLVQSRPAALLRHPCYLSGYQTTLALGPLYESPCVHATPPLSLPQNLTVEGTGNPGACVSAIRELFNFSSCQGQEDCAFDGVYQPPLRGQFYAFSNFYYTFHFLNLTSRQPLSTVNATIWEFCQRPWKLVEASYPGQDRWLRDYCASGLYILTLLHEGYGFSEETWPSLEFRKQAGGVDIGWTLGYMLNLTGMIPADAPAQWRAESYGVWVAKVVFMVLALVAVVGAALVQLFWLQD
Method in brief: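 Human NTPDase1, 2, 3 or 8 in crude extracts of transfected 293T cells, pre-incubated 3 min at 37 °C in Tris-Ringer buffer pH 7.4. […] Untransfected-cell extract activity subtracted.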

[4] = Dissociation constant, pKa of the compound; type: physicochemical
P2Y purinoceptor 1 = P2Y purinoceptor 1 (Meleagris gallopavo, UniProt P49652); test: Agonist activity at turkey P2Y1 receptor expressed in human 1321N1 cells assessed as increase in intracellular calcium concentration by dual-excitation spectrofluorimetric analysis; type: functional, cell-based
[5] = Stability at 77 ug/ml after 30 mins by HPLC in presence of calf intestine alkaline phosphatase; type: ADME; settings: cattle, isolated protein, 0.5 h
[6] = target: P2Y purinoceptor 6 (Rattus norvegicus) (UniProt Q63371); test: Antagonist activity at rat P2Y6 receptor expressed in human 1321N1 cells assessed as inhibition of UDP-induced increase in intracellular calcium concentration by dual-excitation spectrofluorimetric analysis; type: functional, cell-based
Method in brief: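 Fura-2-loaded suspensions of stably transfected 1321N1 cells were assayed at 37 °C in HEPES-buffered saline pH 7.4 with 1 mM Ca2+ and Mg2+. […] [Ca2+]i was read by dual-excitation spectrofluorometry.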

P2Y purinoceptor 6 (Rattus norvegicus), sequence (Q63371 whole entry): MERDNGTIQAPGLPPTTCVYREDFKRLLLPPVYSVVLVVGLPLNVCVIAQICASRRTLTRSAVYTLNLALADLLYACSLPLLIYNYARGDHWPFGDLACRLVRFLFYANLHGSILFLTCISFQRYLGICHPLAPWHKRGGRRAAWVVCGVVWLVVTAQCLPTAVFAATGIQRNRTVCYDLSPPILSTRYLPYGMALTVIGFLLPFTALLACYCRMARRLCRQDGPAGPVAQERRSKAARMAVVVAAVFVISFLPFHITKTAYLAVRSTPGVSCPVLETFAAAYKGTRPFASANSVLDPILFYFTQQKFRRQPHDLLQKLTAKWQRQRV
P2Y purinoceptor 1, sequence (P49652 whole entry): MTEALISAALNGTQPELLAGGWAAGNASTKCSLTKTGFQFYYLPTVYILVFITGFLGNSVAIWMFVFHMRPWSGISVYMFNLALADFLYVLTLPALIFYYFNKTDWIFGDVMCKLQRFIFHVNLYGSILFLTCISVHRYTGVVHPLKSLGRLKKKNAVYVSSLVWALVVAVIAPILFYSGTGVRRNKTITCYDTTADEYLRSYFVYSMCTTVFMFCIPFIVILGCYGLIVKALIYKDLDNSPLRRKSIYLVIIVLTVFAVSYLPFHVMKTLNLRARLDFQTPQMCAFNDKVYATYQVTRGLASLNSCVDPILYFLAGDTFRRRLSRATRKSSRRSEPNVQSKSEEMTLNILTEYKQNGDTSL

Structure (SMILES)	t1/2 (Serum) [h]	half-life [1] [h]	Activity [2]	Activity [3] [%]	pKa [4]	EC50 (P2Y purinoceptor 1) [nM]	Stability [5]	Activity [6]
CSc1nc(N)c2ncn([C@@H]3O[C@H](COP(=O)(O)OP(=O)(O)CP(=O)(O)O)[C@@H](O)[C@H]3O)c2n1	12.7	65	inactive	7	8.4	80	Stable	inactive
BP(=O)(OC[C@H]1O[C@@H](n2cnc3c(N)ncnc32)[C@H](O)[C@@H]1O)OP(=O)(O)CP(=O)(O)O (stereo not given in full)			inactive	2				inactive
BP(=O)(OC[C@H]1O[C@@H](n2cnc3c(N)nc(SC)nc32)[C@H](O)[C@@H]1O)OP(=O)(O)CP(=O)(O)O (single isomer, unassigned; diastereomer A)			inactive	4				inactive
BP(=O)(OC[C@H]1O[C@@H](n2cnc3c(N)nc(SC)nc32)[C@H](O)[C@@H]1O)OP(=O)(O)CP(=O)(O)O (single isomer, unassigned; diastereomer B)			inactive	3				inactive
BP(=O)(OC[C@H]1O[C@@H](n2cnc3c(N)ncnc32)[C@H](O)[C@@H]1O)OP(=O)(O)CP(=O)(O)O (single isomer, unassigned; diastereomer B)			inactive	< 1				inactive
